Test [1] can be described thus: reducers of endogenous Her2 protein level, primary screen, SKBR3 breast tumor cells, AlphaScreen, ATP viability (AID 461;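 active = Her2 level under about 52% in both replicate screens, with viability over 70% of control, limit read from the data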;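 as to Her2 level: lower value means less Her2 protein in the cells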;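 as to viability: percent of carrier control wells set as 100% viability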). To be noted: 18-24 h, measured here: SKBR3 viability, ATP luminescence, at 10 µM.
Test [2] concerns the target Receptor tyrosine-protein kinase erbB-2 (Homo sapiens) (UniProt P04626). The description is as above. To be noted: 18-24 h, at 10 µM, stronger effect = lower value.
Test [3] can be described thus: SK-BR-3 cell growth inhibitors, pilot screen, 24 h, human (AID 572;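 active = viability at or below 10% of carrier control in both of two separate runs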;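 also: compound exposure lasted between 18 and 24 h rather than exactly 24 h; 100% = carrier-treated control wells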). To be noted: SK-BR-3 viability, CellTiter-Glo luminescence, at 10 µM, stronger effect = lower value.
Test [4] can be described thus: HUVEC growth inhibition – cell-based, human, primary screen (AID 575).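 Also: 100% = median of untreated cell wells with 0.1% DMSO on each plate.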 As to conditions: HUVEC proliferation, CellTiter-Glo luminescence, 72 h; at 10 µM; stronger effect = lower value. In short, it runs like this: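 Timing: 72 h treatment at 37 °C; material: HUVEC primary cells; technique: CellTiter-Glo luminescence measuring cellular ATP; controls: vehicle and MePR control wells; measure: percent of median DMSO-control luminescence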

Test [5] is described as follows: growth inhibitors of H69AR lung tumor, primary screen, human, duplicate replicates (AID 580;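 active = viability at or under a set limit in both replicates, limit being median viability minus 3 SD, cut at about 48% in these data, passing the limit was not always enough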;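 also: 100% = mean luminescence of untreated wells and 0% = no signal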). To be noted: H69AR lung tumor cells viability, ATP luminescence, 72 h; at 10 µM; stronger effect = lower value.
The nature of test [6]: reversal of MRP1-mediated doxorubicin resistance, pilot screen, H69AR cells, doxorubicin co-treatment (AID 601;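 active = viability loss from added drug above about 55%, and viability with drug at most 40%, in both replicates, limit read from the data, passing the limit was not always enough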). As to conditions: CellTiter-Glo, 72 h, at 10 µM; for differential viability (reversal): stronger effect = higher value.
Test [7] in a line: 384-well plate pilot, post-Golgi transport modulator project, inhibition of yeast transport mutant growth (AID 636; in the data active = inhibition above about 31%). To be noted: absorbance 615 nm, about 18 h, stronger effect = higher value.
Test [8] is described as follows: growth suppression of yeast trafficking mutant, preliminary HTS, modulators of trafficking downstream of Golgi apparatus project, 1536-format plate, OD 615 nm (AID 637; in the data active = inhibition above about 30%). To be noted: yeast transport mutant growth, absorbance 615 nm, 18 h; stronger effect = higher value.
[9] abbreviates: H69AR cells + 2 uM doxorubicin, measured here: viability with 2 uM doxorubicin, stronger effect = lower value.
Setting [10] is: H69AR cells, compound alone cytotoxicity.

Active and inactive are the calls of the source.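 The calls were made as follows, unless noted: active = viability at or below 30% in both replicate assays; inconclusive = viability at or below 30% in just one of the two assays; inactive = the rest.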

Chain of Receptor tyrosine-protein kinase erbB-2 (Homo sapiens) (P04626 whole entry, looked up): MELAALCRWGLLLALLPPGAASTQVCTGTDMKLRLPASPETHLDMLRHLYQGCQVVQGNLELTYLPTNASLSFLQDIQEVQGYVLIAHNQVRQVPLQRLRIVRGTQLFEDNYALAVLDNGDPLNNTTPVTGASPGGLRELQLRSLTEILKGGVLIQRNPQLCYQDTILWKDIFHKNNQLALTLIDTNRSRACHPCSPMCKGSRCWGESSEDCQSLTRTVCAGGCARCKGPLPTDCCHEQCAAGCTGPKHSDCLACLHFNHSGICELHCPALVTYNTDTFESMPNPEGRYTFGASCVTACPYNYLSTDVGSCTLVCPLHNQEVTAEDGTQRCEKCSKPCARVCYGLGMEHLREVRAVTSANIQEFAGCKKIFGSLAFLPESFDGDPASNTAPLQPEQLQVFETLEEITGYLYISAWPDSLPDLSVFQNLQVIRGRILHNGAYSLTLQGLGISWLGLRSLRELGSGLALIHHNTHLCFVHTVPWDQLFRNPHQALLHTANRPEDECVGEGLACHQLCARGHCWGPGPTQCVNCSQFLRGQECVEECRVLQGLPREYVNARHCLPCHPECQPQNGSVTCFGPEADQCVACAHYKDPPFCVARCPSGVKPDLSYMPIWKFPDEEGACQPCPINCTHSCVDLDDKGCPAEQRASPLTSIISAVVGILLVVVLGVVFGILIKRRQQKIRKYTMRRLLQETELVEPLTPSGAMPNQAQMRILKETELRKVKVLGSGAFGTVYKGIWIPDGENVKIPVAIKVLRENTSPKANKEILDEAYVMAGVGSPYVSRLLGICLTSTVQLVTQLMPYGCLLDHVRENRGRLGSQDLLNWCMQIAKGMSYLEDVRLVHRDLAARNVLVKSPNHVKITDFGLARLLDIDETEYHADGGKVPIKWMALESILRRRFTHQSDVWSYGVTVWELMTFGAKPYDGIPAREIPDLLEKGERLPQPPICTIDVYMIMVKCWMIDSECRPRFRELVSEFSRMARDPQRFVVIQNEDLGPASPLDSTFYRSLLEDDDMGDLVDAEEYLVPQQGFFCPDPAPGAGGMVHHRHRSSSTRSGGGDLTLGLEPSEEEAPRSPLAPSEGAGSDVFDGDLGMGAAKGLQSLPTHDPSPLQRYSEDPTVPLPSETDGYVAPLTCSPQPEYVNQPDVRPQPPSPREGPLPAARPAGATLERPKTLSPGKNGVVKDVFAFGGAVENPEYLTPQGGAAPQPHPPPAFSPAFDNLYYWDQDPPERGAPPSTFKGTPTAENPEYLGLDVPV

Turning to `Cc1nc2ccccc2c2c1C(=O)N(CCC1=CCCCC1)C2=O`, the viability was 83.5% in test [1]; 83.5% (inactive) in test [3]; 103% (inactive) in test [4]; 88.4% (inactive) in test [5]; 89.7% in test [6] (setting [9]); 88.4% in test [6] (setting [10]). The Her2 level in test [2] is 87% (inactive). The differential viability (reversal) in test [6] (H69AR cells + 2 uM doxorubicin) is -1.33% (inactive). The results for the inhibition in test [7] and in test [8] were -3.42% (inactive) and -1.17% (inactive), respectively.
Turning to `COc1cc(N2C(=O)CSC23C(=O)Nc2ccccc23)cc(OC)c1OC` (stereo not given), the viability is 95.5% in test [1]; 95.5% (inactive) in test [3]; 79.7% (inactive) in test [4]; 95.7% (inactive) in test [5]; 87.8% in test [6] (setting [9]); 95.7% in test [6] (setting [10]). Also, the Her2 level in test [2] is 105% (inactive). In addition, in test [6] (H69AR cells + 2 uM doxorubicin), the differential viability (reversal) is 7.86% (inactive). Further, the figures for the inhibition in test [7] and in test [8] were -1.97% (inactive) and -5.81% (inactive), respectively.
For the compound `COc1ccc(CN2C(=O)c3cccnc3C2Nc2cc(Cl)ccc2OC)cc1` (stereo not given), the viability in test [1] was 84.5%; in test [3], 84.5% (inactive); in test [4], 85% (inactive); in test [5], 93.2% (inactive); in test [6] (setting [9]), 92.5%; in test [6] (setting [10]), 93.2%. The Her2 level in test [2] was 110% (inactive). Also, the differential viability (reversal) in test [6] (H69AR cells + 2 uM doxorubicin) is 0.7% (inactive). Moreover, the inhibition was 2.67% (inactive) in test [7] and -1.8% (inactive) in test [8].
As for `Cc1oc(-c2ccccc2F)nc1CS(=O)(=O)CC(=O)NCCCN1CCc2ccccc2C1`, the viability was 81.5% in test [1]; 81.5% (inactive) in test [3]; 56.5% (inactive) in test [4]; 79.9% (inactive) in test [5]; 89.1% in test [6] (setting [9]); 79.9% in test [6] (setting [10]). In test [2], the Her2 level is 81.5% (inactive). Also, in test [6] (H69AR cells + 2 uM doxorubicin), the differential viability (reversal) is -9.14% (inactive). Also, the inhibition is -1.6% (inactive) in test [7] and -1.97% (inactive) in test [8].
In the case of `CCCC1(C(=O)OCC)NC(c2ccc(N(C)C)cc2)C2C(=O)N(c3ccc(F)cc3)C(=O)C21` (stereo not given), the viability in test [1] is 90%; in test [3] it was 90% (inactive); in test [4], 104% (inactive); in test [5] it was 112% (inactive); in test [6] (setting [9]), 98.2%; in test [6] (setting [10]) it was 112%. The Her2 level in test [2] was 97% (inactive). Further, in test [6] (H69AR cells + 2 uM doxorubicin), the differential viability (reversal) is 13.8% (inactive). For the same compound, the inhibition was 0% (inactive) in test [7] and -2.67% (inactive) in test [8].
Consider `CCOc1ccc(C2C=C(c3ccc(F)cc3)Nc3ncnn32)cc1` (stereo not given), for which the viability was 91.5% in test [1]; 91.5% (inactive) in test [3]; 81.2% (inactive) in test [4]; 82.2% (inactive) in test [5]; 79.1% in test [6] (setting [9]); 82.2% in test [6] (setting [10]). Moreover, in test [2], the Her2 level was 87% (inactive). Further, the differential viability (reversal) in test [6] (H69AR cells + 2 uM doxorubicin) was 3.07% (inactive). Further, the values for the inhibition in test [7] and in test [8] were -4.42% (inactive) and 9.34% (inactive), respectively.
In the case of `O=C(Nn1c(C2CC2)nc2ccccc2c1=O)c1ccco1`, the viability in test [1] is 109%; in test [3], 109% (inactive); in test [4] it was 93.9% (inactive); in test [5], 95.4% (inactive); in test [6] (setting [9]) it was 95.9%; in test [6] (setting [10]) it was 95.4%. For the same compound, the Her2 level in test [2] was 108% (inactive). In addition, the differential viability (reversal) in test [6] (H69AR cells + 2 uM doxorubicin) was -0.5% (inactive). The inhibition in test [7] was -3.77% (inactive); in test [8] it was -6.39% (inactive).
`CCOC(=O)c1ccccc1NC(=O)Cn1cnc2c(cnn2-c2ccc(OC)cc2)c1=O`: the viability is 89.5% in test [1]; 89.5% (inactive) in test [3]; 81.4% (inactive) in test [4]; 101% (inactive) in test [5]; 99.7% in test [6] (setting [9]); 101% in test [6] (setting [10]). Also, in test [2], the Her2 level is 91.5% (inactive). In test [6] (H69AR cells + 2 uM doxorubicin), the differential viability (reversal) was 1.5% (inactive). The inhibition was -5.54% (inactive) in test [7] and 1.83% (inactive) in test [8].
Take `O=C(Nc1nc(-c2ccccc2)cs1)C1CCCCN1S(=O)(=O)c1ccccc1` (stereo not given): the viability in test [1] is 100%; in test [3], 100% (inactive); in test [4], 71.5% (inactive); in test [5] it was 73.8% (inactive); in test [6] (setting [9]), 92%; in test [6] (setting [10]), 73.8%. The Her2 level in test [2] was 80% (inactive). In addition, the differential viability (reversal) in test [6] (H69AR cells + 2 uM doxorubicin) was -18.2% (inactive). Further, the inhibition in test [7] was -0.13% (inactive); in test [8], 11.4% (inactive).
For the compound `CCOc1ccc(N2C(N)=NC(N)=NC2(C)C)cc1`, the viability in test [1] was 92.5%; in test [3], 92.5% (inactive); in test [4] it was 101% (inactive); in test [5], 75.4% (inactive); in test [6] (setting [9]), 102%; in test [6] (setting [10]), 75.4%. The Her2 level in test [2] was 85% (inactive). The differential viability (reversal) in test [6] (H69AR cells + 2 uM doxorubicin) is -26.6% (inactive). The inhibition was -0.26% (inactive) in test [7] and 12.1% (inactive) in test [8].
On to `Cc1cccc2cc(CN(CC3CCCO3)C(=O)c3cnccn3)c(=O)[nH]c12` (stereo not given), for which the viability in test [1] is 116%; in test [3], 116% (inactive); in test [4] it was 96.9% (inactive); in test [5], 85.1% (inactive); in test [6] (setting [9]) it was 87.9%; in test [6] (setting [10]) it was 85.1%. Also, the Her2 level in test [2] was 105% (inactive). For the same compound, the differential viability (reversal) in test [6] (H69AR cells + 2 uM doxorubicin) is -2.77% (inactive). Moreover, the inhibition was -1.43% (inactive) in test [7] and -0.67% (inactive) in test [8].
For `CCOC(=O)c1cc2c(=O)n3cccc(C)c3nc2n(Cc2ccco2)c1=NC(=O)c1cccnc1`, the viability in test [1] is 92.5%; in test [3], 92.5% (inactive); in test [4], 71.4% (inactive); in test [5], 80.7% (inactive); in test [6] (setting [9]), 72.4%; in test [6] (setting [10]) it was 80.7%. Further, in test [2], the Her2 level is 82% (inactive). In addition, in test [6] (H69AR cells + 2 uM doxorubicin), the differential viability (reversal) was 8.21% (inactive). Besides, the figures for the inhibition in test [7] and in test [8] were -1.71% (inactive) and 2.58% (inactive), respectively.
As for `Cc1cc(C)n(-c2nc3ccccc3c(=O)n2OCCOc2ccccc2)n1`, the viability in test [1] was 78%; in test [3], 78% (inactive); in test [4], 97.2% (inactive); in test [5] it was 89.6% (inactive); in test [6] (setting [9]), 79.3%; in test [6] (setting [10]), 89.6%. Also, the Her2 level in test [2] is 93% (inactive). In test [6] (H69AR cells + 2 uM doxorubicin), the differential viability (reversal) was 10.3% (inactive). For the same compound, the results for the inhibition in test [7] and in test [8] were -0.13% (inactive) and -6.07% (inactive), respectively.
In the case of `COc1ccc(N2CCC(CNS(=O)(=O)c3cccc(C(F)(F)F)c3)C2)cc1` (stereo not given), the viability in test [1] is 98%; in test [3], 98% (inactive); in test [4], 84.5% (inactive); in test [5], 86.7% (inactive); in test [6] (setting [9]), 88.9%; in test [6] (setting [10]) it was 86.7%. The Her2 level in test [2] was 95% (inactive). In test [6] (H69AR cells + 2 uM doxorubicin), the differential viability (reversal) is -2.23% (inactive). Besides, the inhibition is -2.63% (inactive) in test [7] and 16.6% (inactive) in test [8].
Regarding `COc1cc2[nH]c(=O)n(CCC(=O)N3CCc4ccccc4C3)c(=O)c2cc1OC`, the viability is 102% in test [1]; 102% (inactive) in test [3]; 116% (inactive) in test [4]; 92.4% (inactive) in test [5]; 95% in test [6] (setting [9]); 92.4% in test [6] (setting [10]). Also, the Her2 level in test [2] was 106% (inactive). For the same compound, in test [6] (H69AR cells + 2 uM doxorubicin), the differential viability (reversal) is -2.6% (inactive). Besides, the inhibition in test [7] is -4.73% (inactive); in test [8] it was -2.33% (inactive).
With `CCCn1c(C)cc(C(=O)COc2ncnc3sccc23)c1C`, the viability was 89% in test [1]; 89% (inactive) in test [3]; 74.1% (inactive) in test [4]; 63.8% (inactive) in test [5]; 82.3% in test [6] (setting [9]); 63.8% in test [6] (setting [10]). In addition, the Her2 level in test [2] was 98.5% (inactive). In addition, the differential viability (reversal) in test [6] (H69AR cells + 2 uM doxorubicin) is -18.6% (inactive). Further, the inhibition is 1.3% (inactive) in test [7] and -11.8% (inactive) in test [8].

The values are drawn from PubChem BioAssay.
